Experimental data: ChEMBL document CHEMBL4819106, “Aminopyrazole based CDK9 PROTAC sensitizes pancreatic cancer cells to venetoclax” (Bioorg Med Chem Lett, 2021)
Calls of active or inactive are those of the source. No cut-off for these calls is given here.

What was measured:
[1] = target: Cyclin-dependent kinase 7 (Homo sapiens) (UniProt P50613); test: Inhibition of CDK7 in human HEK293 cells assessed as reduction in CDK7 level at 10 uM incubated for 24 hrs by Western blot analysis; type: cell-based
Procedure, shortened: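 HEK293 cells were treated at indicated concentrations for 24 h. Lysates were analysed by western blot and probed for CDK family members, including CDK7 and CDK9.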

[2] = target: T1, Protein cereblon/Cyclin-dependent kinase 9 (Homo sapiens, UniProt P50750+Q96SW2); test: Protac activity at CDK9/CRBN in human HEK293 cells assessed as degradation of CDK9 at 0.01 to 10 uM incubated for 24 hrs by Western blot analysis; type: cell-based; details: dose 0.01-10 µM
Procedure, shortened: (§1)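 HEK293 cells were treated with increasing concentrations (0.01–10 μM) for 24 hr. Lysates were analysed by western blot for CDK9 degradation.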
Target sequence in this assay (P50750 whole entry, looked up): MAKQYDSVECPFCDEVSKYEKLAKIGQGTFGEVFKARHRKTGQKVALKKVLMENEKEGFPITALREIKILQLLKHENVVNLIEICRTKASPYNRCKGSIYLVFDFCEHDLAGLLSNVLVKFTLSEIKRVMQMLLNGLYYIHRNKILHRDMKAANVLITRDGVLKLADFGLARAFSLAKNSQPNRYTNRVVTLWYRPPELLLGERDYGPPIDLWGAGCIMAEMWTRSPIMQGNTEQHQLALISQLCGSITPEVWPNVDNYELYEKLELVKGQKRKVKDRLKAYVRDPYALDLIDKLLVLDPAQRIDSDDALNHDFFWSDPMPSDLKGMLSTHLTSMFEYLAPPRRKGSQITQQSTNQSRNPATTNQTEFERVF
Target sequence in this assay (Q96SW2 whole entry, looked up): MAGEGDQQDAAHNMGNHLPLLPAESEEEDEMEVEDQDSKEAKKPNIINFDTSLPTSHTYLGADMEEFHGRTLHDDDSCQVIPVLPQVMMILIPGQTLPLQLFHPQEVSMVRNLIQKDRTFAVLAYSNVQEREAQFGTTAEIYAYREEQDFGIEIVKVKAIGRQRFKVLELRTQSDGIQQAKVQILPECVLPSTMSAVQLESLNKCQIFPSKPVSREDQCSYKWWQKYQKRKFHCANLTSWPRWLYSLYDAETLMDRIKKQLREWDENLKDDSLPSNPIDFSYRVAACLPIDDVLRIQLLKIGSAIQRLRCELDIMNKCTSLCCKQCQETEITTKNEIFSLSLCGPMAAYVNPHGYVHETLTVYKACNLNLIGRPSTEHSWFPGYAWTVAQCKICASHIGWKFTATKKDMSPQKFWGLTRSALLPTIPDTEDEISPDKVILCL

[3] = target: T2, Cyclin-dependent kinase 9 (Homo sapiens, UniProt P50750); test: Binding affinity to CDK9 (unknown origin)
[4] = target: T3, Cyclin-dependent kinase 5 (Homo sapiens, UniProt Q00535); test: Binding affinity to CDK5 (unknown origin)
[5] = target: T2, Cyclin-dependent kinase 9; test: Inhibition of CDK9 (unknown origin)
[6] = target: T3, Cyclin-dependent kinase 5; test: Inhibition of CDK5 (unknown origin)
[7] = target: T1, Protein cereblon/Cyclin-dependent kinase 9; test: Protac activity at CDK9/CRBN in human HEK293 cells assessed as degradation of CDK9 incubated for 24 hrs by Western blot analysis; type: cell-based; procedure, shortened: as §1
Target sequence in this assay (P50750 whole entry): as the sequence (P50750 whole entry, looked up) above
Target sequence in this assay (Q96SW2 whole entry): as the sequence (Q96SW2 whole entry, looked up) above

T2 sequence (P50750 whole entry): as the sequence (P50750 whole entry, looked up) above
T3 sequence (Q00535 whole entry): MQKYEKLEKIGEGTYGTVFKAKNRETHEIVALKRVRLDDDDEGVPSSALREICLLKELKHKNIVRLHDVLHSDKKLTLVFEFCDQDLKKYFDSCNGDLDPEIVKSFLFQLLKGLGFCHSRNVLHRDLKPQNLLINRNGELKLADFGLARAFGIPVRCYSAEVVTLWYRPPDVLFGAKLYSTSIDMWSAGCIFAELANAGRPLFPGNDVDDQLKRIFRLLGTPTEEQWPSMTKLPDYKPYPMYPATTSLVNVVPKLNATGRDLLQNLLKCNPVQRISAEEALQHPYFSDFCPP
Sequence of Cyclin-dependent kinase 7 (Homo sapiens) (P50613 whole entry): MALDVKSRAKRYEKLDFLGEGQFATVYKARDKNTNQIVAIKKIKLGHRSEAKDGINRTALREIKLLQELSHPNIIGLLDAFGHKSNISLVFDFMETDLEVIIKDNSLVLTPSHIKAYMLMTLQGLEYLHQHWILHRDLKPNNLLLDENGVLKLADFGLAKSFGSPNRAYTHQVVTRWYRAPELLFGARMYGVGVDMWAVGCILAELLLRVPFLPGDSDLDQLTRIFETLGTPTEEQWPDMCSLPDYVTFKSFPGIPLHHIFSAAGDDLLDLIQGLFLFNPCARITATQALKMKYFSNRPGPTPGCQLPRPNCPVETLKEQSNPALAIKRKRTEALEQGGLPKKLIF

CN1CC[C@H](c2c(O)cc(O)c3c(=O)cc(-c4ccccc4Cl)oc23)[C@H](O)C1
Activity [1]: inactive

O=C(COCCOCCOCCOc1ccc(CC(=O)Nc2cc(C3CCC3)[nH]n2)cc1)NCCCCNc1cccc2c1C(=O)N(C1CCC(=O)NC1=O)C2=O (centres undefined)
Activity [2]: inactive

COc1ccc(CC(=O)Nc2cc(C3CCC3)[nH]n2)cc1
Kd [3]: 1060 nM
Kd [4]: 230 nM
IC50 [5]: 1080 nM
IC50 [6]: 32 nM

O=C(COCCOCCOCCOc1cccc(CC(=O)Nc2cc(C3CCC3)[nH]n2)c1)NCCOCCOCCNc1cccc2c1C(=O)N(C1CCC(=O)NC1=O)C2=O (centres undefined)
Activity [2]: inactive

O=C(CCCOc1ccc(CC(=O)Nc2cc(C3CCC3)[nH]n2)cc1)NCCOCCOCCNc1cccc2c1C(=O)N(C1CCC(=O)NC1=O)C2=O (centres undefined)
Activity [2]: inactive

O=C(COc1ccc(CC(=O)Nc2cc(C3CCC3)[nH]n2)cc1)NCCCCCCCCNc1cccc2c1C(=O)N(C1CCC(=O)NC1=O)C2=O (centres undefined)
DC50 [7]: 1000 nM
